Published values gathered from unrelated publications.
Each line is one published result; the experiments were not run side by side.
Observed: cell growth or viability

Structure (SMILES)	cell line	assay	conditions	IC50
N.N.[Cl][Pt][Cl]	PLC	–	48 h	47.2 µM
COCCOCOc1cc(OCc2ccc(Br)cc2)c(C(=O)/C=C/c2ccc(C(=O)O)cc2)cc1C12CC3CC(CC(C3)C1)C2	Jurkat	ATP luminescence	24 h	0.84 µM
N.N.[Cl][Pt][Cl]	MIA PaCa-2	resazurin	72 h	5.9 µM
CC1=C2C[C@H]3[C@@H](CC=C4C[C@@H](O)CC[C@@]43C)[C@@H]2CC[C@]12O[C@@H]1C[C@H](C)CN[C@H]1[C@H]2C	MIA PaCa-2	MTS	96 h	17.1 µM
COc1c2c(cc3c1OCO3)[C@]13C=C[C@H](OC)C[C@@H]1[N@](C2)C[C@H]3OC(=O)c1ccco1	MOLT-4	WST-1	–	> 10 µM
Cl.O[C@]12C=C(c3nccc4c3[nH]c3ccccc34)[C@@H]3CCN(CCCC/C=C\CC1)C[C@@]31C[C@@H]3/C=C\CCCCN3[C@H]12	BT-549	neutral red	48 h	0.88 µg/mL
COc1cccc2c1C(=O)c1c(O)c3c(c(O)c1C2=O)C[C@@](O)(C(=O)CO)C[C@@H]3O[C@H]1C[C@H](N)[C@H](O)[C@H](C)O1	BT-549	–	48 h	1.5 µg/mL
COc1c2c(cc3c1OCO3)[C@]13C=C[C@H](OC)C[C@@H]1[N@](C2)C[C@H]3OC(=O)c1ccoc1	MOLT-4	WST-1	–	> 10 µM
COCCOCOc1cc(O)c(-c2cc(-c3ccc(C(=O)O)cc3)n(C)n2)cc1C12CC3CC(CC(C3)C1)C2	Jurkat	ATP luminescence	24 h	4.73 µM
C[C@H]1O[C@H](Oc2c(-c3ccc(O)c(O)c3)oc3cc(O)cc(O)c3c2=O)[C@@H](O)[C@@H](O)[C@@H]1O	SW780	ATP luminescence	72 h	190 µM
